# Screening results deposited in PubChem BioAssay by The Scripps Research Institute Molecular Screening Center.
# TAAR1 ag = agonists of human TAAR1. Q96RJ0. CHO RD-HGA16 TAAR1, Fluo-8 calcium fluorescence; vehicle wells 0%, saturating PEA agonist 100%. activation, % at 3 µM. 0.99% of 360,000 active. AID 624467;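 active = activation above the mean activation of all test compounds in the run plus 3 SD, cut at about 38% in these data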
# Target sequence (Q96RJ0 whole entry, looked up): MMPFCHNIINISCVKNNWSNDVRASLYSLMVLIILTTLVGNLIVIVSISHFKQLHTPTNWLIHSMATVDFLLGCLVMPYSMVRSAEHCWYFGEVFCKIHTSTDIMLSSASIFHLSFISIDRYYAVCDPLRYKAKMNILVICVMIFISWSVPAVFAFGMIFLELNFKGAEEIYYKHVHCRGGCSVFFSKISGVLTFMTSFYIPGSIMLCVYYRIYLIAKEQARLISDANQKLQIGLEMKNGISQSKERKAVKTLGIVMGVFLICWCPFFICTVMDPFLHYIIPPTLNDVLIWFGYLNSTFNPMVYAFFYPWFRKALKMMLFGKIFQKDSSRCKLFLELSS
#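 Test system: RD-HGA16 (CHO) cells co-expressing Gα16 and hTAAR1 / Benchmarks: DMSO vehicle as 0%, PEA at EC100 as 100% / Repeats: no replicates (n 1) / Measure: % activation from peak over basal fluorescence ratio, DMSO-to-PEA scaled / Timing: 17-24 h plating, Fluo-8 75 min 37 °C, 30 min RT / Technique: kinetic Fluo-8 calcium fluorescence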
# TAAR1 antagonist = antagonists of human TAAR1. 1.5% of 360,000 active. inhibition, % at 3 µM. CHO RD-HGA16 TAAR1, Fluo-8 calcium fluorescence, antagonist. AID 624466;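 active = inhibition above a per-plate cutoff, the mean inhibition of test compounds on that plate plus 3 SD, cut at about 49% in these data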;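 note: 0% = DMSO plus EC80 beta-PEA response and 100% = DMSO alone without agonist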
#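 Test system: CHO RD-HGA16 cells bearing hTAAR1 | Reagent: β-PEA, EC80 | Compound dosing: 3 µM, single point | Schedule: Dye loading 75 min at 37 °C, then 30 min room temperature | Signal: Calcium fluorescence with Fluo-8 | Evaluation: Percent inhibition of PEA-evoked calcium signal, max/basal emission ratio | Control set: DMSO-only wells and EC80 β-PEA-stimulated wells | Repeats: Singlicate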
# CHRM4 PAM = potentiates acetylcholine response at human M4 receptor; P08173; CHO-K1 hM4/Gqi5, Fluo-8 calcium fluorescence, ACh EC20; 0% = ACh EC20, 100% = maximal ACh; activation, % at 3 µM; 0.4% of 360,000 active;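 active = activation above its plate's cutoff, the mean activation of sample wells plus 3 SD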
# CHRM4 agonist = agonists of human muscarinic M4 receptor (CHRM4); CHO-K1 hM4/Gqi5, Fluo-8 calcium fluorescence; vehicle 0%, full acetylcholine response 100%; activation, % at 3 µM; 0.14% of 360,000 active; AID 624127;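 active = activation above the run mean over all test wells plus 3 SD, cut at about 32% in these data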;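 note: peak over basal fluorescence ratio per well then scaled between controls; 0% = DMSO wells and 100% = acetylcholine at EC100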
# M4 antag = antagonists of human muscarinic M4 receptor (CHRM4) | P08173 | CHO-hM4 cells, ACh EC80, Fluo-8 calcium fluorescence | inhibition, % at 3 µM | 0.73% of 360,000 active | AID 624125;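 active = inhibition above its plate's cutoff, the mean inhibition of sample wells plus 3 SD, cut at about 27% in these data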;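 note: 0% = acetylcholine EC80 with DMSO and 100% = DMSO without agonist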
# TAAR1 ag confirm = confirmation of human TAAR1 agonists; activation, % at 3 µM; 82% of 2,400 active; shares compounds with TAAR1 ag; AID 651783; CHO RD-HGA16 TAAR1, Fluo-8 calcium fluorescence; scaled: DMSO 0%, maximal phenethylamine 100%;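 active = activation above a cutoff set at the run's mean compound activation plus 3 SD, cut at about 39% in these data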
# Ga16 nonsel ag = nonselective agonism, TAAR1 counter-screen. shares compounds with TAAR1 ag. CHO-Ga16 parental, Fluo-8 calcium fluorescence; normalized to maximal ATP response, DMSO zero. activation, % at 3 µM. 50% of 2,400 active;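 active = activation above the run cutoff, the mean activation over all tested wells plus 3 SD, cut at about 12% in these data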;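 note: 0% = DMSO wells and 100% = maximal ATP response on the peak over basal ratio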
# TAAR1 desens = human TAAR1 agonist that also desensitizes the receptor | AID 651951 | inhibition, % at 3 µM | 46% of 2,400 active | shares compounds with TAAR1 ag | CHO RD-HGA16 hTAAR1, Fluo-8 calcium, beta-PEA response inhibition;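 active = inhibition above the run cutoff, the mean inhibition of all test compounds plus 3 SD, cut at about 49% in these data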;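 note: beta-PEA stimulus applied at its EC80; loss of beta-PEA calcium signal after compound pretreatment read as receptor desensitization; 0% = DMSO with beta-PEA at EC80 and 100% = DMSO alone without agonist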
# Ga16 nonsel ant = counter-screen for TAAR1 agonists: nonselective Ga16 antagonists; inhibition, % at 3 µM; CHO-Ga16 ATP-induced calcium, Fluo-8 fluorescence; shares compounds with TAAR1 ag; AID 651952; 39% of 2,400 active;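 active = inhibition above the plate's mean compound inhibition plus 3 SD, computed per plate, cut at about 22% in these data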;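 note: 0% = EC80 ATP with DMSO and 100% = DMSO wells without ATP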
# An asterisk follows results filed as active; . = no result given. Compounds with a hit are over-represented: about 3% of the library has one in this group of screens.
SMILES,TAAR1 ag,TAAR1 antagonist,CHRM4 PAM,CHRM4 agonist,M4 antag,TAAR1 ag confirm,Ga16 nonsel ag,TAAR1 desens,Ga16 nonsel ant
O=C(NN1C(=O)C2C(c3ccccc3)C=CC(c3ccccc3)C2C1=O)c1ccncc1 (stereo unspecified),47*,24,0,6,2,18,16*,17,9
COc1cccc(C(=O)Oc2cc(N)n(S(=O)(=O)c3ccc(C)cc3)n2)c1OC,64*,2,-2,4,-15,50*,14*,6,9
Cc1cc(Nc2ccccc2)nc(NCc2ccccc2)n1,56*,31,-11,13,22,76*,36*,53*,37*
COc1cc(/C=C/C(=O)OCC(=O)Nc2ccc([N+](=O)[O-])cc2)ccc1O,72*,46,-11,39*,2,77*,43*,58*,39*
CC1=C(C(=O)N2CCCCCC2)CC(CC(=O)NCC2CCCCC2)C(=O)N1Cc1ccc(F)cc1 (stereo unspecified),-1,-20,15,0,-6,.,.,.,.
NC(Cc1ccc(F)cc1)c1csc(Nc2ccc(C(F)(F)F)cn2)n1 (stereo unspecified),74*,45,6,28,18,49*,27*,38,35*
NC(=O)CSc1nc2ccccc2c(=O)n1Cc1ccco1,2,-4,2,2,0,.,.,.,.
CCOC(=O)c1cccc(NC(=O)CCc2nc(-c3ccccc3F)no2)c1,11,15,-2,6,-9,.,.,.,.
O=C(C1CCCCC1)N1CCc2[nH]c3ccc(F)cc3c2C1,12,-12,24,1,-8,.,.,.,.
O=C(O)CCC(=O)NCC1OCCc2ccccc21 (stereo unspecified),54*,7,5,2,2,16,2,13,8
CCc1nc2ccc(C(=O)NCCN3CCNC3=O)cn2c1N(CCC(C)C)CCN(C)C,1,-9,3,0,-10,.,.,.,.
Cc1[nH]c2ccccc2c1C(=O)c1c(N)[nH]c(C(=O)c2ccccc2)c1-c1ccc(Cl)cc1,10,-14,.,.,.,.,.,.,.
CN(C)C=Nc1c(Br)cc(Br)c2nonc12,87*,78*,-1,12,4,48*,73*,56*,66*
COP(=O)(OC)c1nc(-c2cccc3ccccc23)oc1NCCc1ccccc1,74*,75*,-2,2,-7,88*,8,83*,27*
CCN(CC)c1ccc(/C=C2/C(=O)c3ccc(C(=O)O)cc3C2=O)cc1,265*,103*,-12,20,33*,214*,199*,105*,98*
CCCCCCN1C=C/C(=C\C=C(C#N)C#N)c2ccccc21,10,13,-2,1,0,.,.,.,.
COC(=O)c1cc2c(c3c4cc(OC)ccc4n(S(=O)(=O)c4ccccc4)c13)C(=O)N(C)C2,0,21,.,.,.,.,.,.,.
CSc1ccc(CN2C(=O)C(F)(F)Oc3c(C(C)=O)cccc32)cc1,.,.,-6,6,-1,.,.,.,.
Fc1c(F)c(C(F)(F)F)c(F)c(F)c1N/N=C\c1cccs1,92*,75*,-12,30,21,70*,86*,71*,80*
